In the library only some 4.3% were active in any assay of this set; here they are far more common.
UBC13 inh = inhibitors of human UBC13 polyubiquitin chain formation. P61088. TR-FRET. inhibition, % at 20 µM. 330,000 tested, 0.47% active; in the data active = inhibition above about 45%, passing the limit was not always enough; inconclusive = no clear call, values can overlap the other calls
ALR H2O2 inh = inhibitors of human sulfhydryl oxidase ALR; P55789; purified ALR, DTT oxidation, H2O2 HRP-luminol luminescence; inhibition, % (concentration not given with the values); 290,000 tested, 3.8% active; AID 485317;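 active = mean replicate inhibition above about 79%, with every replicate also reaching it, limit read from the data; inconclusive = only one of the two criteria met; inactive = mean below limit and not every replicate reaching it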
RBBP9 inhibitor = inhibitors of human serine hydrolase RBBP9. recombinant RBBP9, FP-Rh probe fluorescence polarization. inhibition, % at 7.94 µM. 220,000 tested, 0.2% active;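 active = inhibition above the campaign mean of all tested compounds plus 3 SD, cut at about 14% in these data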
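Measured by – fluorescence polarization · Test system – RBBP9 protein · Input – 2.5 µM RBBP9 dispensing solution, before mixing · Measure – percent inhibition from mP, scaled between DMSO and no-protein wells · Benchmarks – DMSO-treated enzyme wells and wells lacking RBBP9 · Times – preincubation 30 min plus labeling 45 min at 25 °C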
SUMO HTRF inh = blocks human SUMOylation mediated by UBC9. P63279. HTRF SUMOylation assay, SAE1/SAE2 + UBC9, in vitro. inhibition, % at 35 µM. 290,000 tested, 0.36% active. AID 2006; in the data active = inhibition above about 50%, passing the limit was not always enough; inconclusive = no clear call, values can overlap the other calls
PREPL inh = human PREPL enzyme inhibition; recombinant PREPL, fluorescence polarization activity-based probe; 320,000 tested, 0.68% active; inhibition, % at 5.96 µM; in the data active = inhibition above about 43%
Rin1-Abl PPI inh = blocks binding of human Rin1 to Abl; inhibition, % at 7.35 µM; 360,000 tested, 0.4% active; P00519+Q13671; TR-FRET Rin1/Abl binding, biochemical; in the data active = inhibition above about 5%, passing the limit was not always enough
Casp3 counter = inhibits human caspase-3 in UBC13 counter-screen; shares compounds with UBC13 inh; Recombinant caspase-3, Caspase-Glo 3/7 luminescence, 60 min; inhibition, % at 20 µM; 1,400 tested, 4% active; AID 488856;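 active = mean inhibition across replicates above about 26%, limit read from the data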
UBC13 confirm = confirmation of human UBC13 polyubiquitin inhibitors; 1,400 tested, 68% active; inhibition, % at 10 µM; UBC13 polyubiquitination, TR-FRET, biochemical; AID 488859; shares compounds with UBC13 inh; in the data active = inhibition above about 45%; inconclusive = no clear call, values can overlap the other calls
Large screens that a line does not name were inactive (follow-up assays come after a bar, where shown); ! = not confirmed by another sample.

O=C(COC(=O)c1cc(Br)ccc1O)Nc1cccnc1Cl	UBC13 inh 47.4 (no result: RBBP9 inhibitor, SUMO HTRF inh) | Casp3 counter inactive | UBC13 confirm inconclusive
Cc1cc(C(=O)OCC(=O)NC(C)c2ccc(F)cc2)c(C)o1 (centres undefined)	none (no result: RBBP9 inhibitor, SUMO HTRF inh)
OCCN1CCN(CC/C=C2/c3ccccc3Sc3ccc(C(F)(F)F)cc32)CC1	UBC13 inh 66 (no result: RBBP9 inhibitor, SUMO HTRF inh) | Casp3 counter inactive | UBC13 confirm 71
FC(F)(F)c1cc(CCN2CCNC[C@H]2Cc2cccc3ccccc23)cc(C(F)(F)F)c1	UBC13 inh 96.1 (no result: RBBP9 inhibitor, SUMO HTRF inh) | Casp3 counter inactive | UBC13 confirm 98.2
C#CCOCCOCCOCCNc1nc(N2CCN(C(=O)[C@H]([C@@H](C)CC)n3cc([C@@H](N)CC(C)C)nn3)CC2)nc(N2CCN(C(=O)[C@H](CCCCN)n3cc([C@@H](N)C(C)CC)nn3)CC2)n1 (some centres undefined)	none (no result: ALR H2O2 inh)
CCNC(=S)N=Nc1c(O)[nH]c2ccc([N+](=O)[O-])cc12	UBC13 inh 45 | Casp3 counter inactive | UBC13 confirm 60
CC1CN=C(N(Cc2ccccc2)C(=O)Nc2ccccc2)S1 (centres undefined)	none
CCc1nc2c(OCCc3cccc(OC)c3)cccn2c1N(C)C(=O)c1cccs1	none (no result: UBC13 inh, ALR H2O2 inh, RBBP9 inhibitor, SUMO HTRF inh, PREPL inh)
COC(=O)c1c(-c2ccc(S(C)(=O)=O)cc2)sc2ccc(OC)cc12	UBC13 inh 54 (no result: RBBP9 inhibitor, SUMO HTRF inh) | Casp3 counter inactive | UBC13 confirm inactive
CCCCCCCCCCOC(=O)Cn1c(COc2ccc(Cl)cc2)[n+](C)c2ccccc21	UBC13 inh 100 (no result: RBBP9 inhibitor) | Casp3 counter inactive | UBC13 confirm 89
CC(NC(=O)C(=O)N1CCOCC1)C(c1cccs1)N1CCN(c2ccccc2F)CC1 (centres undefined)	none (no result: RBBP9 inhibitor)
O=c1[nH]c2ccccc2nc1Cc1ccc(Cl)cc1	none (no result: RBBP9 inhibitor)
O=C(CCN1C(=O)C2CCCCC2C1=O)N1CCN(S(=O)(=O)c2ccccc2)CC1 (centres undefined)	none (no result: RBBP9 inhibitor, SUMO HTRF inh)
c1ccc(CSC2=NCCS2)cc1	none
C#CCNC(=O)C1=C[C@H](c2cn(C(C)=O)c3ccccc23)C[C@H](OCc2ccc(CO)cc2)O1	UBC13 inh 63 | Casp3 counter inactive | UBC13 confirm 46
CCSc1ccc2c(c1)N(CCCN1CCN(C)CC1)c1ccccc1S2	UBC13 inh 75, ALR H2O2 inh 97 (no result: RBBP9 inhibitor, SUMO HTRF inh) | Casp3 counter inactive | UBC13 confirm 64
CCC1CC(=O)CCN1S(=O)(=O)c1ccc(C)cc1 (centres undefined)	none (no result: UBC13 inh, ALR H2O2 inh, RBBP9 inhibitor, SUMO HTRF inh, PREPL inh)
COCCNc1nc2c(-c3cccc(C(F)(F)F)c3)nnn2c2ccccc12	UBC13 inh 46.9 (no result: RBBP9 inhibitor) | Casp3 counter inactive | UBC13 confirm inconclusive
COc1ccc(NC(=O)CSc2nnc(C3CCCCC3)n2N)cc1	none
Cn1ccnc1SCC(=O)Nc1cccc(O)c1	none
OCCN1CCN(CCCN2c3ccccc3Sc3ccc(C(F)(F)F)cc32)CC1	UBC13 inh 87, ALR H2O2 inh 98 | Casp3 counter inactive | UBC13 confirm 92
CC(=O)n1cc([C@H]2C=C(C(=O)Nc3ccccc3)O[C@@H](OCc3ccc(CO)cc3)C2)c2ccccc21	UBC13 inh 64 | Casp3 counter inactive | UBC13 confirm 58
CSc1ccc2c(c1)C(N1CCN(C)CC1)Cc1ccccc1S2 (centres undefined)	UBC13 inh 52! | Casp3 counter inactive | UBC13 confirm inactive
O=C(CCN1C(=O)/C(=C/c2ccccc2Cl)SC1=S)NCCCN1CCOCC1	UBC13 inh 45 (no result: RBBP9 inhibitor) | Casp3 counter inactive | UBC13 confirm 61
CCCCCCCCCCOC(=O)Cn1c(COc2ccccc2)[n+](C)c2ccccc21	UBC13 inh 59 (no result: RBBP9 inhibitor) | Casp3 counter inactive | UBC13 confirm 70
COc1ccccc1-c1cnc(C(O)c2cc(Cl)cc(Cl)c2)[nH]1 (centres undefined)	none (no result: UBC13 inh, ALR H2O2 inh, RBBP9 inhibitor, SUMO HTRF inh, PREPL inh)
CC(C)CCCCCCCCCCCCC(=O)NCC(=O)NC1C(C)OC(Nc2ncnc3nc[nH]c23)C(O)C1O (centres undefined)	none (no result: UBC13 inh, ALR H2O2 inh, RBBP9 inhibitor, SUMO HTRF inh, PREPL inh)
COc1cc(CC(=O)OCC(=O)c2ccc(F)cc2)cc(OC)c1OC	none (no result: RBBP9 inhibitor, SUMO HTRF inh)
CCCCNc1cc(C)nc(NCc2ccccc2)n1	UBC13 inh 48 | Casp3 counter inactive | UBC13 confirm 56
FC(F)(F)c1ccc(Nc2nnnc3ccccc23)cc1	none
Cc1cc(C)c2[nH]c(O)c(N=NC(=O)c3cc4c(s3)CCCC4)c2c1	none (no result: Rin1-Abl PPI inh)
CCc1nc2c(OCC(=O)c3ccc(Cl)cc3Cl)cccn2c1N(C)C(=O)c1cccs1	none (no result: UBC13 inh, ALR H2O2 inh, RBBP9 inhibitor, SUMO HTRF inh, PREPL inh)
CCNC(=S)N=Nc1c(O)[nH]c2ccc(C(C)C)cc12	UBC13 inh 90 | Casp3 counter inactive | UBC13 confirm 88
C#CCOCCOCCOCCNc1nc(N2CCN(C(=O)[C@H](CCCCN)n3cc([C@@H](N)[C@H](C)CC)nn3)CC2)nc(N2CCN(C(=O)[C@H](CCC(=O)O)n3cc([C@@H](N)CCCCN)nn3)CC2)n1	UBC13 inh 101 (no result: RBBP9 inhibitor, SUMO HTRF inh) | Casp3 counter inactive | UBC13 confirm 109
Clc1ccc2oc(SCc3cccnc3)nc2c1	none (no result: RBBP9 inhibitor)
CCc1ccc(C2CC(c3ccc(F)cc3)Nc3nc(N)nn32)cc1 (centres undefined)	UBC13 inh 48.7 | Casp3 counter inactive | UBC13 confirm inactive
C#CCOCCOCCOCCNc1nc(N2CCN(C(=O)[C@H](Cc3ccc(O)cc3)n3cc([C@@H](N)C(C)CC)nn3)CC2)nc(N2CCN(C(=O)[C@H](CCCCN)n3cc([C@@H](N)CC(C)C)nn3)CC2)n1 (some centres undefined)	UBC13 inh 58 (no result: Rin1-Abl PPI inh) | Casp3 counter inactive | UBC13 confirm 50
NC(=S)N=Nc1c(O)[nH]c2ccccc12	UBC13 inh 63 (no result: ALR H2O2 inh) | Casp3 counter inactive | UBC13 confirm 80
C/C(=N\NC(=O)c1ccncc1)C12CC3CC(CC(C3)C1)C2	none
Cc1ccccc1C(=O)NC(CC(C)C)C(=O)N1CCN(c2ccccc2)CC1 (centres undefined)	none (no result: RBBP9 inhibitor)
COc1ccc(/C=N/NC(=S)N[C@H]2CC3CCC2C3)cc1 (some centres undefined)	none

Assay outcomes from PubChem.
